ChEMBL document CHEMBL4619802, “Discovery and Characterization of Pure RhlR Antagonists against Pseudomonas aeruginosa Infections” (J Med Chem, 2020)
Calls of active or inactive are those of the source. The calls are words filed in the database; no cut-off is given here.

Columns and labels:
[1] = target: T1, HTH-type quorum-sensing regulator RhlR (Pseudomonas aeruginosa (strain ATCC 15692 / PAO1 / 1C / PRS 101 / LMG12228)) (UniProt P54292); assay: Modulation of RhlR in Pseudomonas aeruginosa assessed as inhibition of biofilm formation at 10 uM incubated for 24 hrs under static condition by crystal violet staining based assay relative to control; set-up: scale not given: the % may be the effect or the level left
T1 sequence (whole entry): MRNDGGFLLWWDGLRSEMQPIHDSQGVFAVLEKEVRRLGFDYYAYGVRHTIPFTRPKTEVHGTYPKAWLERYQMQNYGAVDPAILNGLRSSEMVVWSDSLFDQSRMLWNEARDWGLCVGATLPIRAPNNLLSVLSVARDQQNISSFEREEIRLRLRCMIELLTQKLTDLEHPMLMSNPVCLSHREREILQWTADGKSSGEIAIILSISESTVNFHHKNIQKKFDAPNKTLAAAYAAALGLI
How it was run: (§1)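 P. aeruginosa overnight culture (OD595 1.0) diluted 1:20 in AB medium (pH 7.5, 1% glucose, casamino acids, arginine) with compound, in borosilicate bottles, 37 °C for 24 h without shaking. Growth taken as OD595 of the suspended culture. Attached cells washed twice with PBS, stained with 0.1% crystal violet for 10 min, dye eluted in ethanol and read at 545 nm.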

[2] = target: T1, HTH-type quorum-sensing regulator RhlR (Pseudomonas aeruginosa (strain ATCC 15692 / PAO1 / 1C / PRS 101 / LMG12228)); assay: Modulation of RhlR in Pseudomonas aeruginosa assessed as inhibition of biofilm formation at 100 uM incubated for 24 hrs under static condition by crystal violet staining based assay relative to control; set-up: scale not given: the % may be the effect or the level left; how it was run: as §1
[3] = target: T1, HTH-type quorum-sensing regulator RhlR (Pseudomonas aeruginosa (strain ATCC 15692 / PAO1 / 1C / PRS 101 / LMG12228)); assay: Antagonist activity at Pseudomonas aeruginosa RhlR expressed in Escherichia coli DH5alpha assessed as relative protein activity at 100 uM incubated for 1.5 hrs in presence of N-butyryl-L-homoserine lactone by luminescence reporter gene assay relative to control; set-up: scale not given: the % may be the effect or the level left
How it was run: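 E. coli DH5α sdiA mutant carrying RhlR and rhlA::lacZ plasmids, at OD595 0.3 in LB. Compound given with BHL (10 µM per footnote) and 0.4% arabinose, 37 °C for 1.5 h.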

[4] = target: T2, Transcriptional regulator MvfR (Pseudomonas aeruginosa PA14) (UniProt A0A072ZLE6); assay: Antagonist activity at Pseudomonas aeruginosa PqsR expressed in Escherichia coli DH5alpha at 0.1 to 10 uM incubated for 1.5 hrs by luminescence reporter gene assay
T2 sequence (whole entry): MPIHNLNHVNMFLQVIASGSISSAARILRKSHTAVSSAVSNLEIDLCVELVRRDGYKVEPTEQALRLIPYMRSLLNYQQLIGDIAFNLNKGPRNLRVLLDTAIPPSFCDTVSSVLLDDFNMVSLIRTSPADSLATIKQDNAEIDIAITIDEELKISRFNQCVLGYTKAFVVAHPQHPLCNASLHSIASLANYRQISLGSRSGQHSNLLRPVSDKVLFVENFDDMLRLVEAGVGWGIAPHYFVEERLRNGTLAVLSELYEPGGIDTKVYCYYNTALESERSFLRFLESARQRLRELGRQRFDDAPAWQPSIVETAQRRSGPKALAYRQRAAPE

Pseudomonas aeruginosa [5] = assay: Downregulation of rhlA expression in biofilm of Pseudomonas aeruginosa at 10 uM after 24 hrs by RT-qPCR analysis relative to control; type: functional
How it was run: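 P. aeruginosa (OD595 1.0) diluted 1:20 in AB medium with compound in borosilicate bottles, 37 °C for 24 h. Total RNA extracted from biofilm cells and run by SYBR RT-qPCR with QS-gene primers. Cycling: 95 °C 10 s, then 40 cycles of 95 °C 10 s and 60 °C 10 s.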

[6] = target: T3, Transcriptional activator protein LasR (Pseudomonas aeruginosa (strain ATCC 15692 / PAO1 / 1C / PRS 101 / LMG12228)) (UniProt P25084); assay: Antagonist activity at Pseudomonas aeruginosa LasR expressed in Escherichia coli DH5alpha at 0.1 to 10 uM incubated for 1.5 hrs by luminescence reporter gene assay
T3 sequence (whole entry): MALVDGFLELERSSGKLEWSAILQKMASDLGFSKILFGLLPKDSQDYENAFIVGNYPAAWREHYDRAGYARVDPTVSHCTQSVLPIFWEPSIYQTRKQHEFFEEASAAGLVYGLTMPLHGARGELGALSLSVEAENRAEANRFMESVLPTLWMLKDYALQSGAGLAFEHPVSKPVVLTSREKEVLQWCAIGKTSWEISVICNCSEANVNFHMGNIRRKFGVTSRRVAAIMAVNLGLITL

[7] = target: T2, Transcriptional regulator MvfR (Pseudomonas aeruginosa PA14); assay: Agonist activity at Pseudomonas aeruginosa PqsR expressed in Escherichia coli DH5alpha at 0.1 to 10 uM incubated for 1.5 hrs by luminescence reporter gene assay
[8] = target: T1, HTH-type quorum-sensing regulator RhlR (Pseudomonas aeruginosa (strain ATCC 15692 / PAO1 / 1C / PRS 101 / LMG12228)); assay: Agonist activity at Pseudomonas aeruginosa RhlR expressed in Escherichia coli DH5alpha assessed as relative protein activity at 100 uM incubated for 1.5 hrs by luminescence reporter gene assay relative to control
[9] = target: T3, Transcriptional activator protein LasR (Pseudomonas aeruginosa (strain ATCC 15692 / PAO1 / 1C / PRS 101 / LMG12228)); assay: Agonist activity at Pseudomonas aeruginosa LasR expressed in Escherichia coli DH5alpha at 0.1 to 10 uM incubated for 1.5 hrs by luminescence reporter gene assay
Pseudomonas aeruginosa [10] = assay: Antibacterial activity against Pseudomonas aeruginosa infected in Tenebrio molitor larvae assessed as larvae survival at 10 uM incubated for 20 days and measured every 5 days; type: functional
How it was run: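 P. aeruginosa overnight culture (OD595 = 1.0) was centrifuged, and the supernatant passed through a 0.22 µm filter. 10 µL was injected into T. molitor larvae by syringe needle, with compounds or controls at 0–10 µM. Larvae were kept in Petri dishes at 25 °C for 20 days, and mortality was scored every 5 days.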

Pseudomonas aeruginosa [11] = assay: Antibacterial activity against Pseudomonas aeruginosa assessed as bacterial growth at 10 uM incubated for 24 hrs relative to control; type: functional; how it was run: as §1
Pseudomonas aeruginosa [12] = assay: Effect on extracellular polymeric substance in biofilm of Pseudomonas aeruginosa assessed as reduction in protein level at 10 uM relative to control; type: functional; set-up: scale not given: the % may be the effect or the level left
How it was run: (§2)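 Biofilm scraped from drip-flow reactor slides and resuspended in 0.01 M KCl. Sonicated 4 cycles of 5 s on/5 s off, supernatant filtered through 0.22 µm. Protein by Lowry/Folin, read at OD750. Carbohydrate by sulfuric acid 30 min then 5% phenol at 90 °C for 5 min, read at OD490. Each divided by OD595.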

Pseudomonas aeruginosa [13] = assay: Antibacterial activity against Pseudomonas aeruginosa assessed as bacterial growth at 100 uM incubated for 24 hrs relative to control; type: functional; how it was run: as §1
Pseudomonas aeruginosa [14] = assay: Effect on extracellular polymeric substance in biofilm of Pseudomonas aeruginosa assessed as reduction in carbohydrate level at 10 uM relative to control; type: functional; set-up: scale not given: the % may be the effect or the level left; how it was run: as §2
Pseudomonas aeruginosa [15] = assay: Effect on pqsR expression in Pseudomonas aeruginosa harboring RhlR mutant up to 10 uM after 24 hrs by RT-qPCR method; type: functional, organism-based
How it was run: (§3)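 P. aeruginosa overnight culture (OD595 = 1.0) was diluted 1:20 in AB medium (pH 7.5) with compounds or controls at 0–10 µM. It was grown statically in borosilicate bottles at 37 °C for 24 h, and biofilm cells were collected. Total RNA was extracted with TRI reagent. SYBR-based RT-qPCR used QS gene primers: 95 °C 10 s, then 40 cycles of 95 °C 10 s and 60 °C 10 s.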

Pseudomonas aeruginosa [16] = assay: Downregulation of phzC1 expression in Pseudomonas aeruginosa harboring RhlR mutant up to 10 uM after 24 hrs by RT-qPCR method; type: functional, organism-based; how it was run: as §3
Pseudomonas aeruginosa [17] = assay: Effect on lasB expression in Pseudomonas aeruginosa harboring RhlR mutant up to 10 uM after 24 hrs by RT-qPCR method; type: functional, organism-based; how it was run: as §3
Pseudomonas aeruginosa [18] = assay: Effect on lasR expression in Pseudomonas aeruginosa harboring RhlR mutant up to 10 uM after 24 hrs by RT-qPCR method; type: functional, organism-based; how it was run: as §3
Pseudomonas aeruginosa [19] = assay: Downregulation of rhlA expression in Pseudomonas aeruginosa harboring RhlR mutant up to 10 uM after 24 hrs by RT-qPCR method; type: functional, organism-based; how it was run: as §3
Pseudomonas aeruginosa [20] = assay: Effect on pycocyanin production in Pseudomonas aeruginosa harboring RhlR mutant at 10 uM after 24 hrs by […]; type: functional, organism-based
How it was run: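 P. aeruginosa overnight culture (OD595 = 1.0) was diluted 1:100 in AB medium with compounds or controls at 0–10 µM and grown at 37 °C for 24 h. Pyocyanin was extracted from the supernatant with 50% TFA at 37 °C for 1 h, then filtered. It was quantified by C18 HPLC (99:1 water/TFA, 0.5 mL/min, 25 °C) as peak height at the 20 min retention time.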

Row | Activity [1] [%] | Activity [2] [%] | Activity [3] [%] | Activity [4] | Activity [6] | Activity [7] | Activity [8] [%] | Activity [9] | Structure (SMILES) | Activity (Pseudomonas aeruginosa [5]) | survival at 10 µM (Pseudomonas aeruginosa [10]) [%] | Activity (Pseudomonas aeruginosa [11]) [%] | Activity (Pseudomonas aeruginosa [12]) [%] | Activity (Pseudomonas aeruginosa [13]) [%] | Activity (Pseudomonas aeruginosa [14]) [%] | Activity (Pseudomonas aeruginosa [15]) | Activity (Pseudomonas aeruginosa [16]) | Activity (Pseudomonas aeruginosa [17]) | Activity (Pseudomonas aeruginosa [18]) | Activity (Pseudomonas aeruginosa [19]) | Activity (Pseudomonas aeruginosa [20])
1 | 14 to 32 | 29 to 53 | 54 to 69 | inactive | inactive | inactive | 3 to 4 | inactive | CCCC(O)CC(=O)CCc1ccc(O)c(OC)c1 (stereo unspecified) | 65 - 79% |  |  |  |  |  |  |  |  |  |  | 
2 |  |  |  | inactive | Active | inactive |  | inactive | CCCCC[C@H](O)CC(=O)CCc1ccc(O)c(OC)c1 [GINGEROL] | 38% |  | 96 |  | 101 |  |  |  |  |  |  | 

Row | Structure (SMILES) | Activity [1] [%] | Activity [2] [%] | Activity [3] [%] | Activity [4] | Activity [6] | Activity [7] | Activity [8] [%] | Activity [9] | Activity (Pseudomonas aeruginosa [5]) | survival at 10 µM (Pseudomonas aeruginosa [10]) [%] | Activity (Pseudomonas aeruginosa [11]) [%] | Activity (Pseudomonas aeruginosa [12]) [%] | Activity (Pseudomonas aeruginosa [13]) [%] | Activity (Pseudomonas aeruginosa [14]) [%] | Activity (Pseudomonas aeruginosa [15]) | Activity (Pseudomonas aeruginosa [16]) | Activity (Pseudomonas aeruginosa [17]) | Activity (Pseudomonas aeruginosa [18]) | Activity (Pseudomonas aeruginosa [19]) | Activity (Pseudomonas aeruginosa [20])
3 | CCCC(=O)C#Cc1ccc(F)c(F)c1 |  |  |  | inactive |  | inactive |  | inactive | 65 - 79% | 80 | 103 | 72 | 99 | 39 | inactive | Active | inactive | inactive | Active | inactive
